Calls of active or inactive are those of the source. The rule behind the calls is not given here.
Experiments:
P2Y purinoceptor 2 [1] = target: T1, P2Y purinoceptor 2 (Homo sapiens, UniProt P41231); experiment: (§1) Antagonist activity at wild type P2Y2 receptor (unknown origin) expressed in human 1321N1 astrocytoma cells assessed as inhibition of UTP-induced increase in intracellular calcium mobilization preincubated for 30 mins followed by UTP addition measured after 1 hr by Fluo-4 AM dye based fluorescence assay; assay type: functional, cell-based
T1 sequence (P41231 whole entry): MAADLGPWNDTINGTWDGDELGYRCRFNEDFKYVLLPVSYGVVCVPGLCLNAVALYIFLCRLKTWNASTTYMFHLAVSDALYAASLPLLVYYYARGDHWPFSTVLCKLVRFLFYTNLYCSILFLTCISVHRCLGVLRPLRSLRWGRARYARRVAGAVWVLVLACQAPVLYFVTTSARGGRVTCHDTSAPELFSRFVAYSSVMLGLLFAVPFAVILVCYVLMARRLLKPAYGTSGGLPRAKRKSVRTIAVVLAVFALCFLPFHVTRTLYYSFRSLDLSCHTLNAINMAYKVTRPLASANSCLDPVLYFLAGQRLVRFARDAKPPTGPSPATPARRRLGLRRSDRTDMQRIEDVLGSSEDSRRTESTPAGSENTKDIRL
In short: (§2)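 Stably transduced 1321N1 cells expressing wt or mutant human P2Y2R were loaded with fluo-4 AM/Pluronic F-127 in HBSS for 1 h. Test compound was preincubated for 30 min, then UTP was injected at the EC80 determined for each cell line. Calcium fluorescence was read at ex 488/em 525 nm. IC50 was obtained by nonlinear regression, n ≥ 3.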

Homo sapiens [2] = organism: Homo sapiens; experiment: Selectivity ratio of EC50 for P2Y2 receptor R272A mutant (unknown origin) to EC50 for wild type P2Y2 receptor (unknown origin)
[3] = tested on: P2Y purinoceptor 2 (Homo sapiens), P41231 [Y114F]; experiment: as §1, with “receptor Y114F mutant” for “receptor”; assay type: functional, cell-based; in short: as §2
Chain of P2Y purinoceptor 2 (Homo sapiens), P41231 [Y114F] (P41231 whole entry Y114F): as the sequence (P41231 whole entry) above, with Y114F counted along it

Homo sapiens [4] = organism: Homo sapiens; experiment: as §1, with “receptor Y114A mutant” for “receptor”; assay type: cell-based; in short: as §2
Homo sapiens [5] = organism: Homo sapiens; experiment: as §1, with “receptor R194H mutant” for “receptor”; assay type: cell-based; in short: as §2
Homo sapiens [6] = organism: Homo sapiens; experiment: Selectivity ratio of IC50 for P2Y2 receptor Y114F mutant (unknown origin) to IC50 for wild type P2Y2 receptor (unknown origin)
In short: (§3)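 Human P2Y2R, wild type or single point mutant, retrovirally transduced into 1321N1 astrocytoma cells and selected with G418. Cells were seeded at 50000/well overnight, loaded with fluo-4 AM for 1 h in HBSS, and preincubated with antagonist for 30 min. UTP was then injected at its EC80 for that cell line. Calcium fluorescence was read at ex 488/em 525 nm. IC50 was fitted by nonlinear regression (n ≥ 3), and the ratio was taken as mutant IC50 over wild-type IC50.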

Homo sapiens [7] = organism: Homo sapiens; experiment: Selectivity ratio of IC50 for P2Y2 receptor Y268F mutant (unknown origin) to IC50 for wild type P2Y2 receptor (unknown origin); in short: as §3
Homo sapiens [8] = organism: Homo sapiens; experiment: Selectivity ratio of IC50 for P2Y2 receptor Y288F mutant (unknown origin) to IC50 for wild type P2Y2 receptor (unknown origin); in short: as §3
Homo sapiens [9] = organism: Homo sapiens; experiment: Selectivity ratio of IC50 for P2Y2 receptor F261A mutant (unknown origin) to IC50 for wild type P2Y2 receptor (unknown origin)
Homo sapiens [10] = organism: Homo sapiens; experiment: Selectivity ratio of IC50 for P2Y2 receptor R194H mutant (unknown origin) to IC50 for wild type P2Y2 receptor (unknown origin)
[11] = tested on: P2Y purinoceptor 2 (Homo sapiens), P41231 [Y288A]; experiment: Agonist activity at P2Y2 receptor Y288A mutant (unknown origin) expressed in human 1321N1 astrocytoma cells assessed as increase in intracellular calcium mobilization after 1 hr by Fluo-4 AM dye based fluorescence assay; assay type: functional, cell-based
Chain of P2Y purinoceptor 2 (Homo sapiens), P41231 [Y288A] (P41231 whole entry Y288A): as the sequence (P41231 whole entry) above, with Y288A counted along it
In short: (§4)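 Human 1321N1 astrocytoma cells stably carrying wt or point-mutant human P2Y2R, introduced by retrovirus and selected with G418, plated at 50000 cells/well the day before. Cells loaded with fluo-4 AM plus Pluronic F-127 in HBSS for 1 h, then washed. Agonist added at graded concentrations, fluorescence read at ex 488/em 525 nm. […] Carbachol 100 μM acting on endogenous M3 served as the maximum reference.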

[12] = tested on: P2Y purinoceptor 2 (Homo sapiens), P41231 [R292A]; experiment: Agonist activity at P2Y2 receptor R292A mutant (unknown origin) expressed in human 1321N1 astrocytoma cells assessed as increase in intracellular calcium mobilization after 1 hr by Fluo-4 AM dye based fluorescence assay; assay type: functional, cell-based; in short: as §4
Chain of P2Y purinoceptor 2 (Homo sapiens), P41231 [R292A] (P41231 whole entry R292A): as the sequence (P41231 whole entry) above, with R292A counted along it

[13] = tested on: P2Y purinoceptor 2 (Homo sapiens), P41231 [F261A]; experiment: Agonist activity at P2Y2 receptor F261A mutant (unknown origin) expressed in human 1321N1 astrocytoma cells assessed as increase in intracellular calcium mobilization after 1 hr by Fluo-4 AM dye based fluorescence assay; assay type: functional, cell-based; in short: as §4
Chain of P2Y purinoceptor 2 (Homo sapiens), P41231 [F261A] (P41231 whole entry F261A): as the sequence (P41231 whole entry) above, with F261A counted along it

P2Y purinoceptor 2 [14] = target: P2Y purinoceptor 2 (Homo sapiens, UniProt P41231, Y288F); experiment: (§5) Agonist activity at P2Y2 receptor Y288F mutant (unknown origin) expressed in human 1321N1 astrocytoma cells assessed as increase in intracellular calcium mobilization after 1 hr by Fluo-4 AM dye based fluorescence assay; assay type: functional, cell-based; in short: as §4
Chain of P2Y purinoceptor 2 (Homo sapiens, UniProt P41231, Y288F) (P41231 whole entry Y288F): as the sequence (P41231 whole entry) above, with Y288F counted along it

Homo sapiens [15] = organism: Homo sapiens; experiment: Selectivity ratio of EC50 for P2Y2 receptor F111A mutant (unknown origin) to EC50 for wild type P2Y2 receptor (unknown origin)
[16] = tested on: P2Y purinoceptor 2 (Homo sapiens), P41231 [R265A]; experiment: Agonist activity at P2Y2 receptor R265A mutant (unknown origin) expressed in human 1321N1 astrocytoma cells assessed as increase in intracellular calcium mobilization after 1 hr by Fluo-4 AM dye based fluorescence assay; assay type: functional, cell-based; in short: as §4
Chain of P2Y purinoceptor 2 (Homo sapiens), P41231 [R265A] (P41231 whole entry R265A): as the sequence (P41231 whole entry) above, with R265A counted along it

Homo sapiens [17] = organism: Homo sapiens; experiment: Selectivity ratio of EC50 for P2Y2 receptor Y269F mutant (unknown origin) to EC50 for wild type P2Y2 receptor (unknown origin)
Homo sapiens [18] = organism: Homo sapiens; experiment: Selectivity ratio of EC50 for P2Y2 receptor H184A mutant (unknown origin) to EC50 for wild type P2Y2 receptor (unknown origin)
Homo sapiens [19] = organism: Homo sapiens; experiment: Selectivity ratio of EC50 for P2Y2 receptor F261A mutant (unknown origin) to EC50 for wild type P2Y2 receptor (unknown origin)
Homo sapiens [20] = organism: Homo sapiens; experiment: Selectivity ratio of EC50 for P2Y2 receptor Y288F mutant (unknown origin) to EC50 for wild type P2Y2 receptor (unknown origin)
Homo sapiens [21] = organism: Homo sapiens; experiment: Selectivity ratio of EC50 for P2Y2 receptor Y268F mutant (unknown origin) to EC50 for wild type P2Y2 receptor (unknown origin)
[22] = tested on: P2Y purinoceptor 2 (Homo sapiens), P41231 [Y114F]; experiment: Agonist activity at P2Y2 receptor Y114F mutant (unknown origin) expressed in human 1321N1 astrocytoma cells assessed as increase in intracellular calcium mobilization after 1 hr by Fluo-4 AM dye based fluorescence assay; assay type: functional, cell-based; in short: as §4
Homo sapiens [23] = organism: Homo sapiens; experiment: Agonist activity at P2Y2 receptor R194A mutant (unknown origin) expressed in human 1321N1 astrocytoma cells assessed as increase in intracellular calcium mobilization after 1 hr by Fluo-4 AM dye based fluorescence assay; assay type: cell-based; in short: as §4
Homo sapiens [24] = organism: Homo sapiens; experiment: Selectivity ratio of EC50 for P2Y2 receptor S193A mutant (unknown origin) to EC50 for wild type P2Y2 receptor (unknown origin)
P2Y purinoceptor 2 [25] = target: T1, P2Y purinoceptor 2; experiment: Agonist activity at wild type P2Y2 receptor (unknown origin) expressed in human 1321N1 astrocytoma cells assessed as increase in intracellular calcium mobilization after 1 hr by Fluo-4 AM dye based fluorescence assay; assay type: functional, cell-based; in short: as §4
Homo sapiens [26] = organism: Homo sapiens; experiment: Selectivity ratio of EC50 for P2Y2 receptor R194H mutant (unknown origin) to EC50 for wild type P2Y2 receptor (unknown origin)
P2Y purinoceptor 2 [27] = target: P2Y purinoceptor 2 (Homo sapiens, UniProt P41231, H184A); experiment: Agonist activity at P2Y2 receptor H184A mutant (unknown origin) expressed in human 1321N1 astrocytoma cells assessed as increase in intracellular calcium mobilization after 1 hr by Fluo-4 AM dye based fluorescence assay; assay type: functional, cell-based; in short: as §4
Chain of P2Y purinoceptor 2 (Homo sapiens, UniProt P41231, H184A) (P41231 whole entry H184A): as the sequence (P41231 whole entry) above, with H184A counted along it

Homo sapiens [28] = organism: Homo sapiens; experiment: Selectivity ratio of EC50 for P2Y2 receptor R194A mutant (unknown origin) to EC50 for wild type P2Y2 receptor (unknown origin)
P2Y purinoceptor 2 [29] = target: P2Y purinoceptor 2 (Homo sapiens, UniProt P41231, S193A); experiment: Agonist activity at P2Y2 receptor S193A mutant (unknown origin) expressed in human 1321N1 astrocytoma cells assessed as increase in intracellular calcium mobilization after 1 hr by Fluo-4 AM dye based fluorescence assay; assay type: functional, cell-based; in short: as §4
Chain of P2Y purinoceptor 2 (Homo sapiens, UniProt P41231, S193A) (P41231 whole entry S193A): as the sequence (P41231 whole entry) above, with S193A counted along it

Homo sapiens [30] = organism: Homo sapiens; experiment: Selectivity ratio of EC50 for P2Y2 receptor Y114F mutant (unknown origin) to EC50 for wild type P2Y2 receptor (unknown origin)
[31] = tested on: P2Y purinoceptor 2 (Homo sapiens), P41231 [R110A]; experiment: Agonist activity at P2Y2 receptor R110A mutant (unknown origin) expressed in human 1321N1 astrocytoma cells assessed as increase in intracellular calcium mobilization after 1 hr by Fluo-4 AM dye based fluorescence assay; assay type: functional, cell-based; in short: as §4
Chain of P2Y purinoceptor 2 (Homo sapiens), P41231 [R110A] (P41231 whole entry R110A): as the sequence (P41231 whole entry) above, with R110A counted along it

[32] = tested on: P2Y purinoceptor 2 (Homo sapiens), P41231 [Y288F]; experiment: as §5; assay type: functional, cell-based; in short: as §4
Chain of P2Y purinoceptor 2 (Homo sapiens), P41231 [Y288F] (P41231 whole entry Y288F): as the sequence (P41231 whole entry) above, with Y288F counted along it

Nc1c(S(=O)(=O)O)cc(Nc2ccc(Nc3ccccc3Cl)c(C(=O)O)c2)c2c1C(=O)c1ccccc1C2=O
inhibition (P2Y purinoceptor 2 [1]): Active

CSc1nc(N)c2ncn([C@@H]3O[C@H](COP(=O)(O)OP(=O)(O)OP(=O)(O)O)[C@@H](O)[C@H]3O)c2n1
Ratio EC50 (Homo sapiens [2]): 350

Nc1c(S(=O)(=O)O)cc(Nc2ccccc2)c2c1C(=O)c1ccccc1C2=O
inhibition [3]: Active | inhibition (P2Y purinoceptor 2 [1]): Active | inhibition (Homo sapiens [4]): Active | inhibition (Homo sapiens [5]): Active

Cc1ccc2c(c1)C=Cc1cc(C)ccc1C2c1cn(Cc2ccc(C(=O)Nc3nnn[nH]3)o2)c(=O)[nH]c1=S
Ratio IC50 (Homo sapiens [6]): < 3 | Ratio IC50 (Homo sapiens [7]): < 3 | Ratio IC50 (Homo sapiens [8]): < 3 | Ratio IC50 (Homo sapiens [9]): < 3 | inhibition (P2Y purinoceptor 2 [1]): Active | Ratio IC50 (Homo sapiens [10]): < 3

O=c1ccn([C@@H]2O[C@H](COP(=O)(O)OP(=O)(O)OP(=O)(O)O)[C@@H](O)[C@H]2O)c(=O)[nH]1 [URIDINE TRIPHOSPHATE]
Activity [11]: inactive | Activity [12]: inactive | Activity [13]: Active | EC50 (P2Y purinoceptor 2 [14]): 911 nM | Ratio EC50 (Homo sapiens [15]): 10 to 50 | Activity [16]: inactive | Ratio EC50 (Homo sapiens [17]): 10 to 50 | Ratio EC50 (Homo sapiens [18]): > 100 | Ratio EC50 (Homo sapiens [19]): 100 | Ratio EC50 (Homo sapiens [20]): 150 | Ratio EC50 (Homo sapiens [21]): 10 to 50 | Activity [22]: Active | Activity (Homo sapiens [23]): Active | Ratio EC50 (Homo sapiens [24]): 10 to 50 | EC50 (P2Y purinoceptor 2 [25]): 5.61 nM | Ratio EC50 (Homo sapiens [26]): 50 | EC50 (P2Y purinoceptor 2 [27]): 996 nM | Ratio EC50 (Homo sapiens [28]): 10 to 50 | EC50 (P2Y purinoceptor 2 [29]): 70.6 nM | Ratio EC50 (Homo sapiens [2]): 350 | Ratio EC50 (Homo sapiens [30]): 300 | Activity [31]: inactive

Cc1cccc(Nc2ccc(Nc3cc(S(=O)(=O)O)c(N)c4c3C(=O)c3ccccc3C4=O)cc2C(=O)O)c1C
inhibition [3]: Active | inhibition (P2Y purinoceptor 2 [1]): Active | inhibition (Homo sapiens [5]): Active

Nc1ncnc2c1ncn2[C@@H]1O[C@H](COP(=O)(O)OP(=O)(O)OP(=O)(O)O)[C@@H](O)[C@H]1O
Ratio EC50 (Homo sapiens [2]): 350

Nc1ncnc2c1ncn2[C@@H]1O[C@H](COP(=O)(O)OP(=O)(O)OP(=O)(O)OP(=O)(O)OC[C@@H]2O[C@H](n3cnc4c(N)ncnc43)[C@@H](O)[C@H]2O)[C@@H](O)[C@H]1O
Activity [11]: inactive | Activity [12]: inactive | Activity [13]: inactive | Activity [32]: inactive | Activity [16]: inactive | Activity [22]: inactive | Activity (Homo sapiens [23]): inactive | Ratio EC50 (Homo sapiens [26]): 25 | Ratio EC50 (Homo sapiens [2]): > 4000 | Activity [31]: inactive

Source: ChEMBL document CHEMBL4017533, “Molecular Recognition of Agonists and Antagonists by the Nucleotide-Activated G Protein-Coupled P2Y2 Receptor” (J Med Chem, 2017)
